Data on 6 compounds can be found in ChEMBL document CHEMBL3259819, “Antimicrobial peptides from skin secretions of Hypsiboas pulchellus (Anura: Hylidae)” (J Nat Prod, 2014).

Structures are written as SMILES. Converted amounts (≈) assume the structure as drawn. Where a SMILES comes first, the peptide text is derived from it.

The nature of data set [1]: Therapeutic index, ratio of hemolytic activity in human erythrocytes assessed as lowest concentration required for hemolysis to MIC for Escherichia coli. It counts as cell-based. Particulars: read-out: TI. In short, it runs like this: (§1)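 TI is the lowest hemolytic concentration divided by the MIC, calculated per peptide and strain. LHC is the lowest peptide concentration giving 100% hemolysis of human erythrocytes (60 min, 37 °C). Where 100% hemolysis was not reached at 320 μM, 640 μM was used. MICs came from microtiter broth dilution against E. coli ATCC 25922 or S. aureus ATCC 25929.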

Data set [2] has as its system Staphylococcus aureus. Kind of data set: Antimicrobial activity against Staphylococcus aureus ATCC 25929 after 18 to 24 hrs by microtitre dilution method. It counts as functional. In short, it runs like this: (§2)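 Modified microtiter broth dilution (Hancock method for AMPs). Strains were activated 24 h at 37 °C in Mueller-Hinton broth, and the inoculum was set to 5 × 10^7 cfu/mL. Tests ran in diluted MHB for 18 to 24 h at 37 °C. Peptides were solubilised in water with 10% acetic acid; the top assay concentration was 1280 μg/mL. MIC is the lowest concentration inhibiting growth.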

Data set [3] can be described thus: Hemolytic activity in human erythrocytes assessed as lowest concentration required to hemolysis after 60 mins. Type of data set: ADME, cell-based. Particulars: erythrocyte, 1 h. Put shortly: (§3)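 Human erythrocytes came from heparinized blood, were washed three times in saline and pelleted, then suspended at 0.4% (v/v) in isotonic saline. 1 mL cells was mixed with 1 mL peptide dilution and held 60 min at 37 °C. After centrifugation, supernatant absorbance was read at 405 nm, with lysis by 1% Triton X-100 set as 100%.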

Data set [4] is described as follows: Therapeutic index, ratio of hemolytic activity in human erythrocytes assessed as lowest concentration required for hemolysis to MIC for Staphylococcus aureus. Type of data set: cell-based. The following applies: read-out: TI. Put shortly: as §1
Data set [5] has as its system Escherichia coli. Kind of data set: Antimicrobial activity against Escherichia coli ATCC 25922 after 18 to 24 hrs by microtitre dilution method. It counts as functional. In short, it runs like this:
as §2

The nature of data set [6]: Hemolytic activity in human erythrocytes at 320 uM after 60 mins. Particulars: read-out: Activity. It counts as ADME, cell-based, Erythrocyte. Put shortly: as §3
The subject of data set [7] is Staphylococcus aureus. Kind of data set: Antimicrobial activity against Staphylococcus aureus. It counts as functional.
Data set [8] relates to Pseudomonas aeruginosa. Kind of data set: Antimicrobial activity against Pseudomonas aeruginosa. Type of data set: functional.
The subject of data set [9] is Escherichia coli. Kind of data set: Antimicrobial activity against Escherichia coli. Type of data set: functional.
Data set [10] deals with Enterococcus faecalis. Kind of data set: Antimicrobial activity against Enterococcus faecalis. It counts as functional.
A short description of data set [11]: Toxicity in erythrocytes (unknown origin) assessed as hemolytic activity. It counts as cell-based, Erythrocyte. The following applies: read-out: HD50 (the source's name). Put shortly:
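Human erythrocytes from heparinised blood, spun 3000 rpm for 10 min after three saline washes, used at 0.4% (v/v) in isotonic saline. Equal volumes incubated with increasing concentrations (0.4 to 4.4 mg/mL for extracts) for 60 min at 37 °C. Cells spun at 3000 rpm for 5 min and supernatant A405 read. Lysis by 1% Triton X-100 served as 100%.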

For data set [12], the system named is Bacillus subtilis. Kind of data set: Antimicrobial activity against Bacillus subtilis. Type of data set: functional.
A short description of data set [13]: Hemolytic activity in human erythrocytes at 20 uM after 60 mins. Type of data set: ADME, cell-based, Erythrocyte. The following applies: read-out: Activity. Put shortly:
as §3

As for `CC(C)C[C@H](NC(=O)[C@H](CC(C)C)NC(=O)[C@@H](NC(=O)[C@@H]1CCCN1C(=O)[C@H](CCCCN)NC(=O)[C@@H](N)[C@@H](C)O)[C@@H](C)O)C(=O)NCC(=O)N[C@@H](CC(C)C)C(=O)N1CCC[C@H]1C(=O)N[C@@H](CC(C)C)C(=O)NCC(=O)N[C@@H](C)C(=O)NCC(=O)N1CCC[C@H]1C(=O)N[C@@H](C)C(=O)N[C@@H](C)C(=O)NCC(=O)N1CCC[C@H]1C(=O)NCC(=O)N[C@@H](CCCCN)C(=O)N[C@@H](CCCNC(=N)N)C(N)=O` (H-TKPTLLGLPLGAGPAAGPGKR-NH2), the results for the selectivity ratio in data set [1] and in [4] were 40 and 80, respectively. The MIC in data set [2] stood at 8 µM (≈ 15.8 µg/mL); in data set [5] it was 16 µM (≈ 31.5 µg/mL). In [3], the MHC was found to be 640 µM. Moreover, the hemolysis at 1 h, 320 µM in [6] is not above 12%.

As for `CC(C)C[C@H](NC(=O)[C@H](CO)NC(=O)[C@@H]1CCCN1C(=O)[C@H](CO)NC(=O)[C@H](CC(C)C)NC(=O)[C@@H](N)CCCCN)C(=O)NCC(=O)N1CCC[C@H]1C(=O)N[C@H](C(=O)N[C@@H](CO)C(=O)N[C@@H](CCCCN)C(=O)NCC(=O)N[C@@H](CCCCN)C(=O)N[C@@H](CC(C)C)C(=O)N[C@@H](CC(C)C)C(=O)N[C@@H](C)C(=O)NCC(=O)N[C@@H](CCC(N)=O)C(=O)N[C@@H](CCCNC(=N)N)C(N)=O)C(C)C` (H-KLSPSLGPVSKGKLLAGQR-NH2), the selectivity ratio was determined as 9.7 in [1] and 4.9 in [4]. Besides, the MIC in data set [2] is 66 µM (≈ 128 µg/mL); in data set [5] it was 33 µM (≈ 63.9 µg/mL). For the same compound, the MHC in [3] was 320 µM. Also, the hemolysis at 1 h, 320 µM in data set [6] worked out at 100%.

Consider `CC(C)C[C@H](NC(=O)[C@H](C)NC(=O)[C@@H](NC(=O)[C@H](CCCCN)NC(=O)CNC(=O)[C@@H](NC(=O)[C@@H](NC(=O)[C@H](CCCCN)NC(=O)CNC(=O)[C@H](CC(C)C)NC(=O)[C@H](CO)NC(=O)[C@H](CCCCN)NC(=O)[C@H](CC(C)C)NC(=O)[C@H](CCCCN)NC(=O)[C@H](CC(=O)O)NC(=O)[C@H](CC(C)C)NC(=O)[C@H](Cc1c[nH]c2ccccc12)NC(=O)[C@H](C)N)C(C)C)C(C)C)C(C)C)C(=O)NCC(=O)N[C@H](C(=O)N[C@@H](C)C(=O)N[C@@H](CCC(N)=O)C(=O)N[C@@H](CC(N)=O)C(=O)N[C@@H](Cc1ccc(O)cc1)C(=O)N[C@@H](CC(C)C)C(=O)N[C@@H](CC(N)=O)C(=O)N1CCC[C@H]1C(=O)N[C@@H](CCC(N)=O)C(=O)N[C@@H](CCC(N)=O)C(=O)O)C(C)C` (H-AWLDKLKSLGKVVGKVALGVAQNYLNPQQ-OH), for which the MIC in data set [7] amounted to 20 µM (≈ 62.8 µg/mL); in data set [8] it was 10 µM (≈ 31.4 µg/mL); in [9], 5 µM (≈ 15.7 µg/mL).

For `CC[C@H](C)[C@H](N)C(=O)N[C@@H](Cc1ccccc1)C(=O)NCC(=O)N[C@@H](C)C(=O)N[C@H](C(=O)N[C@@H](CC(C)C)C(=O)N1CCC[C@H]1C(=O)N[C@@H](CC(C)C)C(=O)N[C@@H](C)C(=O)N[C@@H](CC(C)C)C(=O)NCC(=O)N[C@@H](C)C(=O)N[C@@H](CC(C)C)C(=O)N[C@@H](CCCCN)C(=O)N[C@@H](CC(N)=O)C(=O)N[C@@H](CC(C)C)C(=O)N[C@H](C(=O)N[C@@H](CCCCN)C(=O)O)[C@@H](C)CC)[C@@H](C)CC` (H-IFGAILPLALGALKNLIK-OH), the MIC in [10] was 16 µM (≈ 29.8 µg/mL); in [7], 8 µM (≈ 14.9 µg/mL); in [8], 64 µM (≈ 119 µg/mL); in data set [9], 32 µM (≈ 59.7 µg/mL); in [12] it was 8 µM (≈ 14.9 µg/mL). Also, in data set [11], the HC50 came to 18 µM.

Consider `CC(C)C[C@H](NC(=O)CNC(=O)[C@H](C)NC(=O)[C@H](CC(C)C)NC(=O)[C@H](CC(C)C)NC(=O)[C@@H](NC(=O)[C@H](CCCCN)NC(=O)[C@H](CC(C)C)NC(=O)[C@H](CC(C)C)NC(=O)[C@H](C)NC(=O)[C@@H]1CCCN1C(=O)[C@H](CC(C)C)NC(=O)[C@H](C)NC(=O)[C@@H](NC(=O)CNC(=O)[C@H](CC(C)C)NC(=O)[C@@H](N)CCCNC(=N)N)[C@@H](C)O)[C@@H](C)O)C(=O)N[C@@H](CC(N)=O)C(=O)NCC(N)=O` (H-RLGTALPALLKTLLAGLNG-NH2), for which the selectivity ratio in [1] and in [4] was 1.5 throughout. In addition, the minimal inhibitory concentration (MIC) in data set [2] and in data set [5] was 17 µM (≈ 32.2 µg/mL) each time. For the same compound, in data set [13], the hemolysis at 1 h, 20 µM is more than 90%. In addition, the MHC in [3] was determined as 25 µM.

With `CC[C@H](C)[C@H](NC(=O)CN)C(=O)N[C@@H](CC(C)C)C(=O)N[C@@H](CC(=O)O)C(=O)N[C@@H](C)C(=O)N[C@H](C(=O)N[C@@H](CCCCN)C(=O)N[C@@H](C)C(=O)N[C@H](C(=O)N[C@@H](C)C(=O)N[C@@H](CCCCN)C(=O)N[C@@H](C)C(=O)N[C@@H](C)C(=O)NCC(=O)O)[C@@H](C)CC)[C@@H](C)CC` (H-GILDAIKAIAKAAG-OH), the minimal inhibitory concentration (MIC) amounted to 8 µM (≈ 10.5 µg/mL) in [7], 64 µM (≈ 83.9 µg/mL) in [8] and 32 µM (≈ 42 µg/mL) in data set [9].
